Assay type in all cases: functional, cell-based
A short description of assay [1]: Cytotoxicity against human SH-SY5Y cells after 72 hrs by MTT assay. The procedure, abridged:
(§1)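 Cells cultured in DMEM or RPMI 1640 with 10% FBS. Seeded at about 2 × 10^3 per well and grown 24 h at 37 °C, 5% CO2. Compounds added at final 0.1–1000 uM for 72 h, 5 wells per concentration. MTT added for 4 h at 37 °C, then lysis overnight. Absorbance read at 570 nm against a 650 nm reference; IC50 calculated.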
A general note: Tetrazolium dyes change colour on reduction, which living cells bring about.

Assay [2] is described as follows: Cytotoxicity against human HepG2 cells after 72 hrs by MTT assay. The conditions noted are these: HepG2, 72 h. Summed up:
as §1

Assay [3] is described as follows: Cytotoxicity against human A549 cells after 72 hrs by MTT assay. The conditions noted are these: A549, 72 h. The procedure, abridged:
as §1

The nature of assay [4]: Cytotoxicity against human MCF7 cells after 72 hrs by MTT assay. The conditions noted are these: MCF7, 72 h. Summed up:
as §1

Assay [5] is described as follows: Cytotoxicity against human DU145 cells after 72 hrs by MTT assay. The conditions noted are these: DU-145, 72 h. Summed up: as §1

With `N#Cc1cnn2c(Nc3ccc(Cl)cc3)cc(CN(CCCl)CCCl)nc12`, the IC50 (as a rule, the midpoint of a concentration-inhibition curve) came to 50.6 µM in assay [1]; 39.3 µM in assay [2]; 79.5 µM in assay [3]; 33 µM in assay [4]; 42.9 µM in assay [5].

Consider `N#Cc1cnn2c(Nc3ccccc3Cl)cc(CN(CCCl)CCCl)nc12`, for which the IC50 in assay [1], in assay [2], in assay [3], in assay [4] and in assay [5] was over 100 µM throughout.

`CN1CCN(Cc2cc(Nc3cccc(N(CCCl)CCCl)c3)n3ncc(C#N)c3n2)CC1`: the IC50 worked out at 15.3 µM in assay [1]; 17.6 µM in assay [2]; 19.5 µM in assay [3]; 41.1 µM in assay [4]; 50.5 µM in assay [5].

`N#Cc1cnn2c(Nc3ccc(Br)cc3)cc(CN(CCCl)CCCl)nc12`: the IC50 in assay [1] came to 49.1 µM; in assay [2], 37.2 µM; in assay [3], 61.4 µM; in assay [4], 28.3 µM; in assay [5] it was 33.1 µM.

Turning to `N#Cc1cnn2c(Nc3cccc(Cl)c3)cc(CN(CCCl)CCCl)nc12`, the IC50 in assay [1] was over 100 µM; in assay [2] it was 56.6 µM; in assay [3], over 100 µM; in assay [4], 23 µM; in assay [5] it was 43.5 µM.

Regarding `N#Cc1cnn2c(Nc3cccc(N(CCCl)CCCl)c3)cc(CN3CCC(O)CC3)nc12`, the half-maximal inhibitory concentration (IC50) in assay [1] is 36.7 µM; in assay [2], 29.7 µM; in assay [3], 35.8 µM; in assay [4], 70.4 µM; in assay [5], over 100 µM.

Take `CN(C)C1CCN(Cc2cc(Nc3cccc(N(CCCl)CCCl)c3)n3ncc(C#N)c3n2)CC1`: the IC50 in assay [1] was 15.3 µM; in assay [2], 9.22 µM; in assay [3], 12.7 µM; in assay [4], 25.2 µM; in assay [5] it was 27 µM.

As for `N#Cc1cnn2c(Nc3cc(F)cc(F)c3)cc(CN(CCCl)CCCl)nc12`, the IC50 in assay [1] was over 100 µM; in assay [2] it was over 100 µM; in assay [3], over 100 µM; in assay [4], 84.4 µM; in assay [5] it was over 100 µM.

As for `N#Cc1cnn2c(Nc3cccc(F)c3)cc(CN(CCCl)CCCl)nc12`, the IC50 in assay [1] was over 100 µM; in assay [2], 67.2 µM; in assay [3], over 100 µM; in assay [4], over 100 µM; in assay [5], over 100 µM.

Consider `N[C@@H](Cc1ccc(N(CCCl)CCCl)cc1)C(=O)O` [MELPHALAN], for which the IC50 in assay [1] was over 100 µM; in assay [2] it was 18.3 µM; in assay [3] it was 43.8 µM; in assay [4], 40.6 µM; in assay [5] it was over 100 µM.

For the compound `N#Cc1cnn2c(Nc3cccc(N(CCCl)CCCl)c3)cc(CN3CCOCC3)nc12`, the IC50 in assay [1] is 61 µM; in assay [2], 33.4 µM; in assay [3], over 100 µM; in assay [4], over 100 µM; in assay [5] it was over 100 µM.

Regarding `N#Cc1cnn2c(Nc3ccc(F)cc3)cc(CN(CCCl)CCCl)nc12`, the IC50 in assay [1] was over 100 µM; in assay [2], 64.2 µM; in assay [3] it was over 100 µM; in assay [4], 77.5 µM; in assay [5], 84.4 µM.

For the compound `N#Cc1cnn2c(Nc3ccc(N(CCCl)CCCl)cc3)cc(CN3CCC(CO)CC3)nc12`, the IC50 in assay [1] is 11.5 µM; in assay [2], 8.54 µM; in assay [3] it was 12.8 µM; in assay [4], 16.2 µM; in assay [5], 26.8 µM.

In the case of `N#Cc1cnn2c(Nc3ccc(F)c(Cl)c3)cc(CN(CCCl)CCCl)nc12`, the IC50 is over 100 µM in assay [1]; 89.4 µM in assay [2]; over 100 µM in assay [3]; 76.8 µM in assay [4]; 27.4 µM in assay [5].

As to `Cc1cccc(Nc2cc(CN(CCCl)CCCl)nc3c(C#N)cnn23)c1`, the IC50 was 79.9 µM in assay [1]; 62.1 µM in assay [2]; over 100 µM in assay [3]; 25.8 µM in assay [4]; 35 µM in assay [5].

Take `N#Cc1cnn2c(Nc3ccc(N(CCCl)CCCl)cc3)cc(CN3CCOCC3)nc12`: the IC50 in assay [1] worked out at 6.71 µM; in assay [2] it was 5.51 µM; in assay [3] it was 13.6 µM; in assay [4] it was 11.3 µM; in assay [5], 10.7 µM.

For the compound `N#Cc1cnn2c(Nc3ccc(F)c(C(F)(F)F)c3)cc(CN(CCCl)CCCl)nc12`, the IC50 in assay [1] was over 100 µM; in assay [2], over 100 µM; in assay [3], over 100 µM; in assay [4] it was 75.1 µM; in assay [5] it was over 100 µM.

In the case of `N#Cc1cnn2c(Nc3cccc(N(CCCl)CCCl)c3)cc(CN3CCC(N4CCCCC4)CC3)nc12`, the IC50 in assay [1] was determined as 9.36 µM; in assay [2], 9.07 µM; in assay [3], 13.2 µM; in assay [4] it was 25.1 µM; in assay [5] it was 22.4 µM.

Turning to `CCOC(=O)c1ccc(Nc2cc(CN(CCCl)CCCl)nc3c(C#N)cnn23)cc1`, the IC50 in assay [1] came to 64.4 µM; in assay [2], 52.1 µM; in assay [3], 85.4 µM; in assay [4], 26.4 µM; in assay [5], 37.3 µM.

For `C#Cc1cccc(Nc2cc(CN(CCCl)CCCl)nc3c(C#N)cnn23)c1`, the IC50 is over 100 µM in assay [1]; 44.2 µM in assay [2]; over 100 µM in assay [3]; 34 µM in assay [4]; 83.1 µM in assay [5].

In the case of `N#Cc1cnn2c(Nc3ccc(N(CCCl)CCCl)cc3)cc(CN3CCC(c4ccccc4)CC3)nc12`, the IC50 in assay [1], in assay [2], in assay [3], in assay [4] and in assay [5] was over 100 µM each time.

In the case of `CCOC(=O)C1CCN(Cc2cc(Nc3ccc(N(CCCl)CCCl)cc3)n3ncc(C#N)c3n2)CC1`, the IC50 in assay [1] was 74.1 µM; in assay [2], 74.2 µM; in assay [3] it was over 100 µM; in assay [4], over 100 µM; in assay [5], over 100 µM.

For the compound `Cc1ccccc1Nc1cc(CN(CCCl)CCCl)nc2c(C#N)cnn12`, the IC50 in assay [1] is over 100 µM; in assay [2], over 100 µM; in assay [3], over 100 µM; in assay [4], 99.2 µM; in assay [5], over 100 µM.

As to `Cc1cc(Nc2cc(CN(CCCl)CCCl)nc3c(C#N)cnn23)ccc1F`, the IC50 in assay [1] came out at 77.9 µM; in assay [2], 39 µM; in assay [3] it was 75 µM; in assay [4], 38 µM; in assay [5] it was 76.1 µM.

Regarding `N#Cc1cnn2c(Nc3ccc(C(F)(F)F)cc3)cc(CN(CCCl)CCCl)nc12`, the IC50 was over 100 µM in assay [1]; 55.5 µM in assay [2]; over 100 µM in assay [3]; 33 µM in assay [4]; 95.1 µM in assay [5].

For the compound `N#Cc1cnn2c(Nc3cccc(Br)c3)cc(CN(CCCl)CCCl)nc12`, the IC50 in assay [1] is over 100 µM; in assay [2] it was 49.7 µM; in assay [3], over 100 µM; in assay [4], 41 µM; in assay [5], over 100 µM.

With `Cc1cc(C)cc(Nc2cc(CN(CCCl)CCCl)nc3c(C#N)cnn23)c1`, the IC50 is over 100 µM in assay [1]; 59.4 µM in assay [2]; 97.4 µM in assay [3]; over 100 µM in assay [4]; over 100 µM in assay [5].

Regarding `CCN1CCN(Cc2cc(Nc3cccc(N(CCCl)CCCl)c3)n3ncc(C#N)c3n2)CC1`, the IC50 amounted to 22.7 µM in assay [1]; 16.6 µM in assay [2]; 16.5 µM in assay [3]; 23.9 µM in assay [4]; 44.1 µM in assay [5].

For `N#Cc1cnn2c(Nc3cccc(N(CCCl)CCCl)c3)cc(CN3CCCC3)nc12`, the IC50 in assay [1] was found to be 15.7 µM; in assay [2], 14.4 µM; in assay [3] it was 17.5 µM; in assay [4], 37.5 µM; in assay [5], 35.4 µM.

Take `CC1CCN(Cc2cc(Nc3cccc(N(CCCl)CCCl)c3)n3ncc(C#N)c3n2)CC1`: the IC50 is 25.9 µM in assay [1]; 33.8 µM in assay [2]; 35.9 µM in assay [3]; over 100 µM in assay [4]; 55.8 µM in assay [5].

Regarding `N#Cc1cnn2c(Nc3ccc(N(CCCl)CCCl)cc3)cc(CN3CCC(O)CC3)nc12`, the IC50 in assay [1] was determined as 13.7 µM; in assay [2], 9.11 µM; in assay [3] it was 20.6 µM; in assay [4], 20.4 µM; in assay [5] it was 20.9 µM.

As to `CCOC(=O)C1CCN(Cc2cc(Nc3cccc(N(CCCl)CCCl)c3)n3ncc(C#N)c3n2)CC1`, the IC50 in assay [1] is over 100 µM; in assay [2], 88.1 µM; in assay [3] it was over 100 µM; in assay [4], over 100 µM; in assay [5], over 100 µM.

With `N#Cc1cnn2c(Nc3cccc(N(CCCl)CCCl)c3)cc(CN3CCC(c4ccccc4)CC3)nc12`, the IC50 in assay [1], in assay [2], in assay [3], in assay [4] and in assay [5] was over 100 µM throughout.

As to `N#Cc1cnn2c(Nc3ccccc3Br)cc(CN(CCCl)CCCl)nc12`, the IC50 in assay [1], in assay [2], in assay [3], in assay [4] and in assay [5] was over 100 µM in each case.

In the case of `CN(C)Cc1cc(Nc2cccc(N(CCCl)CCCl)c2)n2ncc(C#N)c2n1`, the IC50 in assay [1] was found to be 40.8 µM; in assay [2] it was 33.6 µM; in assay [3], 39.8 µM; in assay [4], 54.6 µM; in assay [5], 59.3 µM.

As for `COc1cc(Nc2cc(CN(CCCl)CCCl)nc3c(C#N)cnn23)cc(OC)c1`, the IC50 in assay [1], in assay [2], in assay [3], in assay [4] and in assay [5] was over 100 µM in each case.

With `N#Cc1cnn2c(Nc3cccc(N(CCCl)CCCl)c3)cc(CN3CCC(CO)CC3)nc12`, the IC50 in assay [1] was found to be 30.7 µM; in assay [2] it was 18.4 µM; in assay [3] it was 27.9 µM; in assay [4] it was 41.1 µM; in assay [5] it was 33.4 µM.
